hiPSC survival: enhancers of single-cell hiPSC survival, primary screen, ATPlite luminescence; 100% = ROCK inhibitor wells, 0% = DMSO; survival enhancement, % at 20 µM; 0.044% of 360,000 active; AID 602274, 2012; in the data active = survival enhancement above about 18%;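 note: cells exposed to compounds for 16 hours before the ATP read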
CCR6 antag: CCR6 receptor antagonists, primary screen, cell-based, CHO-K1, luminescence, beta-arrestin, uHTS; C-C chemokine receptor type 6 (Homo sapiens), P51684; CHO-K1 CCR6 PathHunter beta-arrestin, CCL20-stimulated; inhibition, % at 20 µM; 0.49% of 340,000 active;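 active = compounds whose inhibition of the agonist-driven luminescence signal at 20 µM reaches about 50%, limit read from the data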;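 note: cells stimulated with CCL20 at 14 nM final; plate controls were DMSO with CCL20 for no effect and DMSO without agonist for full effect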
Target sequence (P51684 whole entry, looked up): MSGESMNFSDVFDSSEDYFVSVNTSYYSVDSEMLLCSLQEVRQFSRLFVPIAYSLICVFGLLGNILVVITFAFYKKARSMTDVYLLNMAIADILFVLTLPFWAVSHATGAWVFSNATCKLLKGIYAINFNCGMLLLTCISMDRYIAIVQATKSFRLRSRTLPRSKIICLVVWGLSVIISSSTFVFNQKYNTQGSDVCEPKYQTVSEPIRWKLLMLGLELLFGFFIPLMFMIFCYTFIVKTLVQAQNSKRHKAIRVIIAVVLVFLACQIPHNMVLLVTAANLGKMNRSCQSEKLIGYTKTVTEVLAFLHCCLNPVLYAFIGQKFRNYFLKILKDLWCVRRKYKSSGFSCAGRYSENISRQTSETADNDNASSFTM
APJ antagonist: antagonists of human apelin receptor APJ, primary screen, CHO-K1 cells, beta-arrestin complementation, luminescence; 0.32% of 330,000 active; inhibition, % at 20 µM; AID 2521, 2010; P35414;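 active = inhibition above about 40% at 20 µM, limit read from the data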;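 note: cells challenged with 10 nM apelin-13 agonist together with compound; plate controls were apelin-13 plus DMSO wells for no effect and DMSO wells lacking apelin-13 for full effect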
DAGLB inh: DAGLB lipase inhibitors, primary screen, biochemical, fluorescence, HTS. inhibition, % at 5.17 µM. HEK293T DAGLB membrane lysate, EnzChek fluorogenic substrate. AID 504411, 2011. 0.059% of 340,000 active; in the data active = inhibition above about 34%;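 note: 0% = enzyme with vehicle and 100% = wells lacking enzyme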
APJ agonist: agonists of human apelin receptor APJ, primary screen, CHO-K1 cells, PathHunter beta-arrestin, luminescence; P35414; 0% DMSO wells, 100% apelin; activation, % at 20 µM; 0.11% of 330,000 active; AID 2520, 2010;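 active = activation more than six SD over the plate average, tested at 20 µM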;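 note: 0% = DMSO alone and 100% = apelin-13 at 10 nM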
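Material: engineered CHO-K1 APJ arrestin reporter cells; amount: 1000 CHO-K1 reporter cells seeded per well; incubation: compound stimulation 90 min at 25 °C, detection 60 min; signal: luminescent beta-gal fragment complementation, chemiluminescent substrate; read-out basis: APJ agonist activity; controls: DMSO-only wells as negative, 10 nM Apelin-13 as positive control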
CXCR6 inh: CXCR6 receptor inhibitors, primary screen, cell-based, beta-arrestin, luminescence, CHO-K1 PathHunter, 1536-well; C-X-C chemokine receptor type 6 (Homo sapiens), O00574; inhibition, % at 20 µM; 0.36% of 360,000 active; AID 602244, 2012; in the data active = inhibition above about 34%, passing the limit was not always enough;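 note: antagonist mode with CXCL16 agonist at 10 nM final; 0% = 10 nM CXCL16 with DMSO and 100% = unstimulated wells without agonist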
* = called active by the depositor; . = not tested or not shown; ! = not active in a repeat. Rows were chosen to be rich in hits. Some 0.86% of all compounds tested hit in one or more screens of this group.

SMILES | hiPSC survival | CCR6 antag | APJ antagonist | DAGLB inh | APJ agonist | CXCR6 inh
CN1CCN(C(=O)C2CCCN(S(=O)(=O)c3ccc(F)cc3)C2)CC1 (stereo not drawn) | 0 | 1 | -27 | -2 | -2 | 1
CCCSc1cc(NCCOC(C)=O)c([N+](=O)[O-])c2nonc12 | 2 | 17 | 22 | -2 | -4 | 6
Cc1ccc2c(COC(=O)C3=COCCO3)cc(=O)oc2c1 | 23* | 7 | . | 2 | . | -7
O=[N+]([O-])c1ccc(-c2c(O)c3ccccc3c3nc4ccccc4nc23)cc1 | 1 | 76* | 37 | -1 | -8 | 40
Cc1c(N/N=C(\C#N)C(=O)c2ccccc2)c(=O)n(-c2ccccc2)n1C | 1 | 63* | . | 1 | . | 35
Cc1cc2c(cc1C)NC(c1c(C)n(C)n(-c3ccccc3)c1=O)C1=C(CC(C)(C)CC1=O)N2 (stereo not drawn) | -2 | 77* | 8 | -1 | -1 | 12
CN(C)c1ccc2nc3ccc(=O)cc-3sc2c1 | 0 | . | . | -1 | . | -1
CC(=O)[C@]1(O)Cc2c(O)c3c(c(O)c2[C@@H](O[C@H]2C[C@H](N)[C@H](O)[C@H](C)O2)C1)C(=O)c1ccccc1C3=O | . | 81* | 36 | . | -3 | .
O=C(CSc1nc(-c2ccc(F)cc2)nc2c1Cc1ccccc1O2)Nc1cccc(C(=O)O)c1 | 0 | 52* | . | 2 | . | 3
CN1C(=O)C(N=Nc2ccc([N+](=O)[O-])cc2)SC1=S (stereo not drawn) | -2 | 86* | . | 4 | . | 45*
CC(C)CC1C(=O)N(Cc2cn(Cc3ccco3)nn2)CCS(=O)(=O)N1Cc1ccc(-c2ccncc2)cc1 (stereo not drawn) | 6 | . | . | -4 | . | 1
COc1ccc(-n2c(N)c(C(=O)NCc3ccco3)c3nc4ccccc4nc32)cc1 | 2 | 16 | 4 | 2 | -2 | 3
O=C(C(Br)=Cc1ccccc1)c1ccccc1 | -3 | 69* | . | -4 | . | 48*
CC(=O)c1ccc(NC(=O)c2ccc3nc(-c4ccco4)c(-c4ccco4)nc3c2)cc1 | 0 | 33 | -7 | 11 | 6 | 46*
COc1ccc(NC(=O)COC(=O)CCc2nc3ccccc3c(=O)[nH]2)cc1Cl | 0 | 7 | -6 | -2 | -4 | -4
COc1ccc(/C(N)=N/OC(=O)c2cccc([N+](=O)[O-])c2)cc1OC | -1 | -3 | -38 | 1 | 20 | -8
O=C(O)c1ccc(/C=N\Nc2ccc(S(=O)(=O)N3CCOCC3)cc2[N+](=O)[O-])cc1 | 0 | 14 | 13 | 2 | 4 | 4
CC1=NN(c2ccccc2)C(=O)C1N=Nc1ccccc1 (stereo not drawn) | -1 | 17 | 12 | 2 | -3 | 8
CCO[C@@H]1OC(C(=O)N2CCN(Cc3ccc4c(c3)OCO4)CC2)=C[C@H](c2ccc(Br)cc2)[C@H]1CCCO | -1 | 51* | -3 | 1 | -12 | 36
N#C/C(=C\c1ccc(-c2ccc([N+](=O)[O-])cc2)o1)C(=O)Nc1nc(-c2cccs2)cs1 | 0 | 58* | 18 | 5 | -3 | 34
O=C1CCN(Cc2ccccc2)C(=S)N1 | 3 | -6 | . | -1 | . | -3
Cc1ccc(C)c(S(=O)(=O)N2CCCOC2CNC(=O)C(=O)NCCC2=CCCCC2)c1 (stereo not drawn) | -2 | 17 | -12 | 1 | -3 | 6
CC(C)CC1Nc2ncnc(N3CCN(c4ccccc4)CC3)c2N(Cc2ccccc2)C1=O (stereo not drawn) | 23*! | 10 | -5 | 0 | 1 | 16
N#C/C(=C/c1ccc(-c2cccc([N+](=O)[O-])c2)o1)C(=O)Nc1nc(-c2cccs2)cs1 | -1 | 69* | . | 6 | . | 22
CCOC(=O)C1=NN(C(=O)c2ccc(OC)cc2)C(O)(c2ccc(Cl)cc2)C1 (stereo not drawn) | 1 | 42 | -19 | 5 | -7 | 24
SMILES | hiPSC survival | CCR6 antag | APJ antagonist | DAGLB inh | APJ agonist | CXCR6 inh
CCOC(=O)C1=C(C)N(C)C(=O)NC1c1c(C)nn(-c2ccc(C)cc2)c1Cl (stereo not drawn) | 0 | 10 | 2 | -2 | -3 | 3
NC(=O)c1ccc(NC(=O)CCC(=O)c2cccs2)cc1 | 62* | 0 | 4 | 2 | 3 | -2
COc1cc(/C=C2/C(=O)ON=C2c2ccccc2)ccc1O | -2 | 55* | 25 | 3 | -4 | 33
CC1CCN(S(=O)(=O)c2cn(CC(=O)Nc3cccc(C#N)c3)cn2)CC1 | 0 | 16 | 3 | 5 | -1 | -8
COCCN(C(=O)CSc1nc(-c2ccccc2)cn1N)c1c(N)n(Cc2ccccc2)c(=O)[nH]c1=O | 0 | 6 | -43 | 1 | 5 | 3
CCCCC[C@H](O)/C=C/[C@H]1[C@H](O)CC(=O)[C@@H]1CCCCCCC(=O)O | . | . | -7 | . | 0 | .
Nc1[nH]n2c(=O)cc(-c3ccccc3)nc2c1N=Nc1ccccc1 | 0 | 51* | 37 | 5 | -5 | 26
Oc1[nH]c2ccccc2c1N=Nc1nc2ccccc2s1 | 2 | 58* | 37 | -3 | -8 | 28
Cc1cccc(-n2nc([N+](=O)[O-])c(=NC3CCN(Cc4ccccc4)CC3)n2O)c1 | 0 | 0 | -70 | 2 | 16* | -14
O=C(NCC1CCCO1)c1cc2ccccc2o1 (stereo not drawn) | 0 | 0 | -1 | -4 | 7 | 3
CN(C)c1ccc(N=Nc2ccccc2C(=O)OCC(=O)NC2CCCC2)cc1 | 0 | 50 | 27 | 33 | -4 | 13
Cc1cc(C)c(S(=O)(=O)/N=C2/C=C(Sc3ncn[nH]3)C(=O)c3ccccc32)cc1C | -3 | 79* | . | 1 | . | 46*
Cc1ccc2[nH]c(O)c(N=Nc3nc4ccccc4s3)c2c1 | 0 | 49 | 30 | 17 | -7 | 42*
Cc1ccc(NCCC(=O)c2ccc(Cl)cc2)cc1 | -1 | 8 | 13 | -10 | -6 | -3
CCOc1ccc(N2CC(C(=O)NCCc3c[nH]c4ccc(OC)cc34)CC2=O)cc1 (stereo not drawn) | 0 | 8 | -1 | -1 | -3 | -6
CCCCC1=CC2=CC(=O)C(C)(OC(=O)CC)C(=O)C2=CN1Cc1ccccc1 (stereo not drawn) | 2 | -10 | -26 | 2 | 17 | -11
Cc1cccc(CCN=c2c([N+](=O)[O-])nn(-c3ccccc3)n2O)c1 | 1 | 5 | -20 | 1 | 13 | 0
CCOC(=O)C(=O)/C(=C\N(C)C)c1onc(-c2c(F)cccc2Cl)c1C(=O)OC | 20* | 3 | 10 | 0 | -5 | 2
O=C(/C(=N\Nc1ccc(Br)cc1)Sc1nnnn1-c1ccccc1)c1ccccc1 | -1 | 12 | 2 | 3 | -1 | 6
O=S(=O)(c1ccc(NC(=S)N/N=C/c2ccc(O)c(O)c2)cc1)N1CCOCC1 | 0 | 13 | -9 | 9 | -6 | -5

High-throughput results (PubChem BioAssay)
